Experimental findings from ChEMBL document CHEMBL4513216, “Probing the Open Global Health Chemical Diversity Library for Multistage-Active Starting Points for Next-Generation Antimalarials” (ACS Infect Dis, 2020) are described below.

The structures appear in SMILES notation.

This data set can be described thus: Toxicity liver stage against HepG2, at 10uM. Conditions: human, HepG2-A16-CD81EGFP cells; read-out: INHIBITION
More on the design: test concentration 10 uM, cell line HepG2-A16-CD81EGFP. The format is cell-based. The gist of the method: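 Uninfected HepG2-A16-CD81EGFP cells, 3 × 10^3 per well, 1536-well, plated on prespotted compound at 10 μM final, parasite-free screening media added to match infected plates; puromycin 10 μM positive, DMSO 0.5% negative; run in parallel with 48 h PbLuc assay at 37 °C, 5% CO2; viability by CellTiter-Glo luminescence, normalized to controls.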

For the compound `COc1ccc(CNC(=O)Nc2cccnc2OC)cc1O`, the cytotoxicity at 10 µM is -26.3%. To `CN(c1ncc(S(N)(=O)=O)s1)C1CCc2ccccc21` (configuration not stated) belongs -1.62%; to `COc1ccc(Cn2c(Cc3c(C)n[nH]c3C)n[nH]c2=O)cc1`, -142%; to `CC(C)N1CCn2c(COCC3CCOCC3)cnc2C1C` (configuration not stated), 8.22%. For the compound `O=C(Cc1cn2ccccc2n1)N1CCCC(n2ccnc2)C1` (configuration not stated), the cytotoxicity at 10 µM was -22.4%. To `Cc1cccc(CN2CCc3onc(Cn4cccc4)c3C2)n1` belongs 7.81%; to `Cc1ccc(N2CCCN(C(=O)CCc3nccs3)CC2)nn1`, -7.91%; to `Cn1cc(C2CCCN2C(=O)CCCc2cccs2)cn1` (configuration not stated), -2.12%. To `Cc1nn(C)c2ncc(S(=O)(=O)N3CCCC(C)CC3)cc12` (configuration not stated) belongs 2.6%; to `CC(C)C(=O)N1CCOC[C@H](Oc2ccc(C(F)(F)F)cc2)C1`, 4.53%; to `CN(C)C(=O)N1CCN(CCCc2ccccc2)[C@H]2CS(=O)(=O)C[C@H]21`, -5.18%. Then `CCOCC1CN(Cc2ccc3c(c2)OCO3)Cc2nccn2C1` (configuration not stated), with -126%. As to `Cc1ccc(O)c(CN2CCn3nc(C(=O)N4CCCC4)cc3C2)n1`, the cytotoxicity at 10 µM was 1.5%. For `COCCNC(=O)C(C)n1cc(Br)cn1` (configuration not stated), the cytotoxicity at 10 µM is -15%. Turning to `Cn1cc(CNC2CCOCC2)c(-c2cc3ccccc3o2)n1`, the cytotoxicity at 10 µM is -45.1%.

Regarding `Cc1nc(C(NC(=O)CC(F)(F)F)c2ccc(Cl)cc2)no1` (configuration not stated), the cytotoxicity at 10 µM came to 9.83%. Then `COCCN1C(=O)CO[C@H]2CN(Cc3ccccc3OC)C[C@H]21`, with -1.52%; and `Cc1ncn(CCNC(=O)Nc2ccc(OC(F)(F)F)cc2)c(=O)c1C`, with -1.32%. As to `COCc1nc(-c2ccnc(N3CCNCC3)n2)no1`, the cytotoxicity at 10 µM was 12.5%. Take `CC1CN(c2cc(CNCc3cccc4c3OCCO4)ccn2)CCO1` (configuration not stated): the cytotoxicity at 10 µM was determined as 3.96%. Consider `O=S(=O)(CCN1CCN(c2ccccc2O)CC1)c1ccc(Br)cc1`, for which the cytotoxicity at 10 µM was determined as 10.7%. Turning to `CC(C)N1CCC2(CCCNC2)C1=O` (configuration not stated), the cytotoxicity at 10 µM amounted to 0.906%.

Consider `CCNc1ncc(CN2CCOC(Cc3cccc(OC)c3)C2)cn1` (configuration not stated), for which the cytotoxicity at 10 µM amounted to 0.583%. Regarding `CCC(C(=O)Nc1ccc(-c2nc(C)n[nH]2)cc1)N1CCCC1=O` (configuration not stated), the cytotoxicity at 10 µM is -44.8%. Regarding `Cc1cc(C)cc(CN2C[C@@H]3OCCN(CC(=O)N(C)C)[C@@H]3C2)c1`, the cytotoxicity at 10 µM is -92.9%. Turning to `c1ccc(CN2CCC3(COCc4cnc(NCC5CC5)nc43)C2)cc1` (configuration not stated), the cytotoxicity at 10 µM was found to be 12.5%. With `CC(OCC1CC1)C(=O)N1CCCN(Cc2nccn2C)CC1` (configuration not stated), the cytotoxicity at 10 µM amounted to 2.48%. Take `O=C(CNc1ccc(F)cc1OCC(F)(F)F)NCc1ccco1`: the cytotoxicity at 10 µM was 7.35%. Then `CNC(=O)C(CCSC)NC(=O)c1ccc2ccccc2n1` (configuration not stated), with -1.35%. With `Cc1cccc(CN2Cc3nccn3CC(CN3CCOCC3)C2)c1` (configuration not stated), the cytotoxicity at 10 µM is -75.2%. For the compound `CCN(Cc1cnn(C)c1)S(=O)(=O)c1ccc(NC(=O)C(C)(C)C)cc1`, the cytotoxicity at 10 µM worked out at 0.165%. `CCn1nc(C)c2nc(C)nc(NCCc3ccccc3)c21`: the cytotoxicity at 10 µM stood at 25.2%. Then `CCOc1ccc(Cl)c(C(=O)NC(C(N)=O)c2ccccc2)n1` (configuration not stated), with -0.425%; and `Cc1nnc2n1CCN(Cc1nc3c(F)cccc3[nH]1)C2`, with -2.3%; and `CCOC(=O)c1c(NC(=O)CN2CCN(C(C)=O)CC2)sc(C)c1C`, with 1.15%. For `CC(C)CNC(=O)NC(=O)C(C)Nc1cccc(CN2CCOC2=O)c1` (configuration not stated), the cytotoxicity at 10 µM was -3.37%. With `CC1CCN(c2cc(CCC3CCCN3)ncn2)CC1` (configuration not stated), the cytotoxicity at 10 µM is -14.6%. As for `CCN1CC2(CCC1=O)CCN(Cc1cc(F)ccc1Cl)CC2`, the cytotoxicity at 10 µM stood at 6.58%. Regarding `CC(=O)Nc1nc(C2CCN(C(=O)c3cncs3)CC2)cs1`, the cytotoxicity at 10 µM is -8.91%. With `CC(=O)NC1CCCN(C(=O)NCc2cccnc2-n2cccn2)C1` (configuration not stated), the cytotoxicity at 10 µM worked out at 5.56%. To `Cc1ccc2[nH]c(C3CCN(CC(N)=O)CC3)nc2c1` belongs 3.23%; to `CN(C)c1ncccc1C(=O)N1CCCN(c2cccnn2)CC1`, 9.41%; to `O=S(=O)(CC1CCCN1S(=O)(=O)c1cccnc1)c1ccccc1` (configuration not stated), -4.31%. With `CS(=O)(=O)N1CCOC2(CCCN(c3cnccn3)C2)C1` (configuration not stated), the cytotoxicity at 10 µM was -3.23%. For the compound `C[C@@H]1CN(C(=O)c2cc(COc3ccc4c(c3)OCO4)[nH]n2)C[C@H](C)O1`, the cytotoxicity at 10 µM was -6.37%. Then `CCn1cncc1Cn1ncc2ccccc2c1=O`, with 3.7%; and `Cc1cnn(C2CCCN(C(=O)c3ccc(-n4ccnc4)cc3)C2)c1` (configuration not stated), with -1.14%. Then `Cn1cc(C2(C)CN(Cc3ccc(Cl)c(F)c3)CCO2)cn1` (configuration not stated), with 4.98%. Take `CCCC(=O)NCCc1cc(N2CCN(C(C)=O)CC2)nc(C2CC2)n1`: the cytotoxicity at 10 µM is -28.2%.

Turning to `COc1ccc(N2CCC(N(C)C(=O)C(C)SC)CC2)cc1` (configuration not stated), the cytotoxicity at 10 µM worked out at 1.69%.

As to `Cc1ccccc1CSc1ncc(Br)c(C(=O)O)n1`, the cytotoxicity at 10 µM was determined as 6.99%. Turning to `CNc1cc(C2CCCN2C(=O)CCc2cnn(C)c2C)ccn1` (configuration not stated), the cytotoxicity at 10 µM is 5.98%. For the compound `CCOC(=O)C(C)Nc1ccc(CCN2CCOCC2)cc1` (configuration not stated), the cytotoxicity at 10 µM is -2.2%.

Take `Cc1nccn1C1CCCN(C(=O)c2cnc[nH]2)C1` (configuration not stated): the cytotoxicity at 10 µM is -5.43%. Then `CC(Cc1cn(CCc2nc(N)cc(O)n2)nn1)c1ccccc1` (configuration not stated), with -5.58%; and `CCc1n[nH]c(C(=O)NCCn2ccnc2C)c1C`, with -9.29%. Then `Cc1oc(-c2cccc(F)c2F)nc1CN(C)CCO`, with -9.49%; and `CCc1nccn1CCCNc1nccc(-c2c(C)nn(C)c2C)n1`, with 2.96%; and `CCn1cnnc1CNC(=O)N(C)Cc1ccc(Cl)cc1Cl`, with -17.7%. On to `Cc1cc(N2CCC(c3ncc[nH]3)CC2)nc(N)n1`, for which the cytotoxicity at 10 µM was -7.54%. In the case of `Cc1nc(-c2ccc(Cl)cc2)n(CC(=O)NC(C)C)c(=O)c1CCO`, the cytotoxicity at 10 µM was -8.88%. With `CCC(Nc1ccc(Oc2ccccc2OC)cc1)C(N)=O` (configuration not stated), the cytotoxicity at 10 µM is 1.77%. Then `CC(=O)N1CCN(C(C)c2nnc(CC(C)C)o2)CC1` (configuration not stated), with 6.88%. As for `O=C([C@H]1CC[C@@H]2[C@@H](CCN2Cc2ccc(F)cc2)O1)N1CCCO1`, the cytotoxicity at 10 µM turned out to be 3.74%.

For the compound `Fc1cnc(N2CCCC3(CCN(c4ncccn4)C3)C2)nc1` (configuration not stated), the cytotoxicity at 10 µM is -113%. To `CC(=O)N1CC(C)CN(C(=O)c2cccnc2C)c2ccccc21` (configuration not stated) belongs 6.45%; to `CN(CCc1cn[nH]c1)C(=O)C(c1ccc(F)cc1)N(C)C` (configuration not stated), -19.5%; to `Cc1nc(CN2CCN(C(=O)NC(C)c3cccnc3)CC2)cs1` (configuration not stated), -10.4%. For `Cn1ccc2c(C(=O)NCCCN3CCCC3)cccc21`, the cytotoxicity at 10 µM was -18.3%. Then `O=C(CCNC(=O)C1=Cc2ccccc2OC1)NCc1ccncc1`, with 5.6%; and `Cc1cc(C)c2cc(CNC(C)C)c3nn(C)c(=O)n3c2c1`, with -5%. Then `CN(CCCc1nccn1C)C(=O)C1CCN(C(=O)C2CC2)CC1`, with -4.49%; and `Cc1ncsc1C(=O)NC1CCN(CCC(N)=O)CC1`, with -10.2%; and `CCCc1nc(N2CCC(C)CC2)c2c(n1)c(C)nn2CC`, with 1.64%. In the case of `COc1ccc(CN2CC[C@H]3[C@H]2CC(=O)N3Cc2cccc(C)n2)cc1`, the cytotoxicity at 10 µM was determined as 1.2%.

For the compound `COCC1CN(C(=O)c2cccs2)Cc2nccn2C1` (configuration not stated), the cytotoxicity at 10 µM is -104%. Turning to `CCCC(NC(=O)c1occc1C)c1nnn[nH]1` (configuration not stated), the cytotoxicity at 10 µM is -9.36%. `c1ccc(-c2cccc(N3CCC(NCCc4cscn4)CC3)c2)cc1`: the cytotoxicity at 10 µM stood at 3.58%. Take `CCCNC(=O)c1sccc1N(C)S(=O)(=O)c1ccc(Cl)cc1`: the cytotoxicity at 10 µM is 9.22%.

Turning to `COc1ccc(NC(=O)N(CC2CCOC2)C2CC2)cn1` (configuration not stated), the cytotoxicity at 10 µM is -6.95%. Then `COCCN1CC[C@H]2CN(Cc3ccc(C)s3)C[C@@H]2C1=O`, with -3.72%; and `Cc1ccsc1C(=O)N1CC(C(=O)NCC2CC2)C2(CCOCC2)C1` (configuration not stated), with 0.955%. `CN(CC(F)(F)F)C(=O)C1CSCN1C(=O)OC(C)(C)C` (configuration not stated): the cytotoxicity at 10 µM was -0.265%.

On to `Cc1occc1C(=O)N1CCCN(Cc2cnn(C(C)C)c2)CC1`, for which the cytotoxicity at 10 µM was -5.62%. For the compound `CC(=O)N[C@@H]1CN(Cc2nnc(-c3ccccc3)o2)C[C@H]1C(C)C`, the cytotoxicity at 10 µM is -0.598%. Take `CC(=O)N1CCCN(C(=O)NCCOc2ccc3c(c2)CCC3)CC1`: the cytotoxicity at 10 µM is -1.84%. For `CN(Cc1cc(-c2ccccc2)no1)C1CCCN(c2cccnn2)C1` (configuration not stated), the cytotoxicity at 10 µM was -10.2%. Consider `CCc1cc(CNC(=O)c2cc(NC(=O)C(C)C)ccc2Cl)[nH]n1`, for which the cytotoxicity at 10 µM stood at 9.36%. Take `CNC(=O)CCc1cc(C2CCNCC2)nc(C)n1`: the cytotoxicity at 10 µM was -6.41%. Then `c1ccc2[nH]c(C3CCN(Cc4nnc(C5CC5)o4)CC3)cc2c1`, with 3.65%. To `COC(=O)N1CCCC(NC(=O)NCc2cccc(C)n2)C1` (configuration not stated) belongs -8.62%; to `Cc1ccc(NC2CCN(C(=O)c3cccnc3O)CC2)nn1`, -27.6%; to `CCN1C(=O)CC(c2cnn(C)c2)C12CCN(C(=O)c1ccoc1)CC2` (configuration not stated), 9.61%. Then `CCN(CC)c1ncc(CNC2CCc3ncnn3C2)s1` (configuration not stated), with -1.06%; and `CCc1csc(C2CCCN(C(=O)c3cc(Cl)c[nH]3)C2)n1` (configuration not stated), with -9.83%; and `CCN1CCC2(CN(C(C)=O)CC23CCN(CC2CC2)CC3)C1=O` (configuration not stated), with 3.94%. Turning to `Cc1nn(C)c(C)c1NC(=O)CNC(c1ccc(F)cc1)C1CCC1` (configuration not stated), the cytotoxicity at 10 µM was -1.65%.
